{"source": "ChEMBL document CHEMBL1127851", "about": "“Synthesis and biological properties of 5-o-carboranyl-1-(2-deoxy-2-fluoro-beta-D-arabinofuranosyl)uracil” (J Med Chem, 1994)", "key": {"Mus musculus [1]": {"species_on_record": "Mus musculus", "assay": "Number of animals survived when the compound was tested at a dose of 30 mgkg/day in 5 Swiss mice", "format": "functional", "method_in_brief": "(§1)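 Female Swiss mice, 6 weeks old, 5 per group. Given 30 mg/kg/day ip in sterile DMSO (0.1 mL) once daily for 6 days. DMSO and water controls. Weighed twice weekly for 28 days. Survival recorded at week 4.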"}, "Mus musculus [2]": {"tested_on": "Mus musculus", "assay": "Percentage of weight gained or lost in 2nd week in normal swiss mice at a dose of 30 mg/kg/day", "format": "functional", "method_in_brief": "as §1"}, "Mus musculus [3]": {"tested_on": "Mus musculus", "assay": "Percentage of weight gained or lost in 4th week in normal swiss mice at a dose of 30 mg/kg/day", "format": "functional", "method_in_brief": "as §1"}, "Mus musculus [4]": {"tested_on": "Mus musculus", "assay": "Percentage of weight gained or lost in 3rd week in normal swiss mice at a dose of 30 mg/kg/day", "format": "functional", "method_in_brief": "as §1"}, "Mus musculus [5]": {"tested_on": "Mus musculus", "assay": "Percentage of weight gained or lost in 1 week in normal swiss mice at a dose of 30 mg/kg/day", "format": "functional", "method_in_brief": "as §1"}, "Vero": {"tested_on": "Vero", "assay": "Antiviral activity against HSV-1 strain F in Vero cells on day 2", "format": "functional, cell-based", "conditions": "Chlorocebus sabaeus, 48 h", "method_in_brief": "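Plaque reduction assay in Vero cells infected with HSV-1 strain F. […], diluted from 40 mM DMSO stocks. EC50 by Chou–Talalay median-effect analysis of the concentration-response curve. Replicate assays.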"}, "CFU-GM": {"tested_on": "CFU-GM", "assay": "Compound was tested for inhibitory activity against human myeloid cells (CFU-GM)", "format": "functional, cell-based", "method_in_brief": "(§2)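 Human bone marrow aspirated from healthy donors and heparinized. Mononuclear cells isolated on Ficoll-Hypaque, washed twice in HBSS; viability >98% by trypan blue. Bilayer soft agar or methyl cellulose culture at 0.1–100 μM. After 14 days at 37 °C in 5% CO2, colonies of ≥50 cells counted; % of control. Three donors, each in triplicate.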"}, "[6]": {"assay": "Compound was tested for inhibitory activity against erythroid (BFU-E) progenitor cells", "format": "functional, Homo sapiens", "method_in_brief": "as §2"}, "PBMC [7]": {"tested_on": "PBMC", "assay": "Cytotoxic concentration against PBM cells was determined on day 6", "format": "functional, cell-based", "conditions": "Homo sapiens, 144 h", "method_in_brief": "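Cytotoxicity in human PBM, CEM and Vero cells, compounds diluted from 40 mM DMSO stocks. IC50 from the concentration-response curve by Chou–Talalay median-effect method. Replicate assays, variability under 15%.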"}, "PBMC [8]": {"tested_on": "PBMC", "assay": "Antiviral activity against HIV-1 strain LAI in PBM cells on day 6", "format": "functional, cell-based", "conditions": "Homo sapiens, 144 h", "method_in_brief": "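HIV-1 (strain […] per footnote) in human PBM cells, acutely infected. Compounds from 40 mM DMSO stocks, diluted to test concentrations. EC50 from concentration-response curve by Chou–Talalay median-effect method. Replicate assays, variability under 15%.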"}}}
{"molecule": "C[S+](C)[O-]", "note": "[DIMETHYL SULFOXIDE]", "values": [{"measurement": "No. of animals survived", "setting": "Mus musculus [1]", "result": 5}, {"measurement": "Weight gain or loss", "setting": "Mus musculus [2]", "result": 3, "unit": "%"}, {"measurement": "Weight gain or loss", "setting": "Mus musculus [3]", "result": 10, "unit": "%"}, {"measurement": "Weight gain or loss", "setting": "Mus musculus [4]", "result": 6.3, "unit": "%"}, {"measurement": "Weight gain or loss", "setting": "Mus musculus [5]", "result": -0.9, "unit": "%"}]}
{"molecule": "Cc1cn([C@H]2C[C@H](N=[N+]=[N-])[C@@H](CO)O2)c(=O)[nH]c1=O", "note": "[ZIDOVUDINE]", "values": [{"measurement": "EC50", "setting": "Vero", "result": "> 50000", "unit": "nM"}, {"measurement": "IC50", "setting": "CFU-GM", "result": 1500, "unit": "nM"}, {"measurement": "IC50", "setting": "[6]", "result": 600, "unit": "nM"}, {"measurement": "IC50", "setting": "PBMC [7]", "result": "> 100000", "unit": "nM"}, {"measurement": "EC50", "setting": "PBMC [8]", "result": 4, "unit": "nM"}]}
